The source made the active and inactive calls. No cut-off for these calls is given here.

Series [1] in a line: Toxicity in BALB/c nude mouse xenografted with human HSC6 cells assessed as effect on kidney morphology at 15 to 30 mg/kg. The class given is organism-based. The conditions noted are these: in vivo, dose 15-30 mg/kg. In short, it runs like this: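 Subcutaneous xenograft in 4-week-old BALB/c nude mice given 6 × 10^7 HSC6 cells into the back. Groups were control, 15 mg/kg and 30 mg/kg. Body weight was monitored and major organs were examined for toxicity.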
(A xenograft is tissue or cells of one species grown in another, often human tumour cells in immunodeficient mice.)

The next series deals with Rattus norvegicus. Description: Antitumor activity against 4-Nitroquinoline-1-Oxide induced cancer Sprague-Dawley rat carcinogenic model assessed as normal area of tongue tissue at 30 mg/kg, iv administered on week 12 and measured on week 22 (reference value: 6.7%). It is filed as functional. The conditions noted are these: time 10 weeks.
Series [2] has as its target Protein arginine N-methyltransferase 5 (Homo sapiens) (UniProt O14744). Description: Inhibition of PRMT5 in human HSC-6 cells assessed as reduction in H3R2me2 protein expression at 10 uM incubated for 4 days by western blot analysis. The class given is cell-based. Particulars: time 4.0 day. On the technique in general: Immunoblotting shows a protein as a band on a membrane.

Series [3] shares this target. Description: Inhibition of PRMT5 in human SCC-25 cells assessed as increase in E-cadherin protein expression level at 10 uM incubated for 4 days by western blot analysis. It is filed as cell-based. Particulars: time 4.0 day. In outline:
(§1)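 HSC6 or SCC25 cells treated with 10 μM for 4 days. E-cadherin, N-cadherin and Twist1 proteins detected by immunoblot.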

For series [4], the system named is HSC-6. Description: Antiproliferative activity against human HSC-6 cells assessed as reduction in colony formation at 0.5 to 5 uM after 10 to 14 days […]. It is filed as functional, cell-based. Particulars: dose 0.5-5 µM, time 10-14 day. In outline:
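Colony formation: cells dispersed to single cells and seeded at 500 cells/well in 6-well plates. Grown 10–14 days until macroscopic clones appeared, then formaldehyde-fixed and crystal violet-stained. Clone formation rate from clones counted by eye.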

The subject of series [5] is HSC-6. Description: Antimigratory activity against human HSC-6 cells assessed as reduction in cell migration after 48 hrs incubated for 48 hrs by transwell assay. It is filed as functional, cell-based.
Series [6] has as its target Protein arginine N-methyltransferase 5 (Homo sapiens) (UniProt O14744). Description: Inhibition of PRMT5 in human SCC-25 cells assessed as reduction in H3R8me2 protein expression at 10 uM incubated for 4 days by western blot analysis. The class given is cell-based. Particulars: time 4.0 day.
Series [7] is described as follows: Toxicity in BALB/c nude mouse xenografted with human HSC6 cells of orthotopic tumor assessed as effect on body weight at 30 mg/kg. The conditions noted are these: in vivo. It is filed as organism-based. In outline: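 Orthotopic model: 5 × 10^5 HSC6 cells injected submucosally into the tongue of 4-week-old BALB/c nude mice. Control vs 30 mg/kg (n = 12 each). Body weight was followed, and cervical lymph nodes were stained with pan-cytokeratin.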

The target of series [8] is Protein arginine N-methyltransferase 5 (Homo sapiens) (UniProt O14744). Description: Inhibition of PRMT5 in human SCC-25 cells assessed as reduction in H3R2me2 enrichment in Twist1 promoter region at 10 uM incubated for 4 days by Chip-qPCR analysis. The class given is cell-based. Particulars: time 4.0 day. In short, it runs like this:
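ChIP-qPCR at the Twist1 promoter after 4 days at 10 μM in HSC6 or SCC25 cells. Antibody ratios: H3R2me2s 1:100, H4R3me2s 1:100, WDR5 1:50, Set1 1:50; ChIP assay kit protocol. Mean ± SD of three independent experiments, Student's t test.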
(In general: In qPCR the cycle at which signal appears reflects the starting amount.)

Series [9] shares this target. Description: Inhibition of PRMT5 in human HSC-6 cells assessed as reduction in Twist1 protein expression at 10 uM incubated for 4 days by western blot analysis. The conditions noted are these: time 4.0 day. It is filed as cell-based. In short, it runs like this:
as §1

For series [10] the target is unchanged. Description: Inhibition of PRMT5 in human HSC-6 cells assessed as increase in E-cadherin protein expression level at 10 uM incubated for 4 days by western blot analysis. The conditions noted are these: time 4.0 day.

Chain of Protein arginine N-methyltransferase 5 (Homo sapiens) (O14744 whole entry): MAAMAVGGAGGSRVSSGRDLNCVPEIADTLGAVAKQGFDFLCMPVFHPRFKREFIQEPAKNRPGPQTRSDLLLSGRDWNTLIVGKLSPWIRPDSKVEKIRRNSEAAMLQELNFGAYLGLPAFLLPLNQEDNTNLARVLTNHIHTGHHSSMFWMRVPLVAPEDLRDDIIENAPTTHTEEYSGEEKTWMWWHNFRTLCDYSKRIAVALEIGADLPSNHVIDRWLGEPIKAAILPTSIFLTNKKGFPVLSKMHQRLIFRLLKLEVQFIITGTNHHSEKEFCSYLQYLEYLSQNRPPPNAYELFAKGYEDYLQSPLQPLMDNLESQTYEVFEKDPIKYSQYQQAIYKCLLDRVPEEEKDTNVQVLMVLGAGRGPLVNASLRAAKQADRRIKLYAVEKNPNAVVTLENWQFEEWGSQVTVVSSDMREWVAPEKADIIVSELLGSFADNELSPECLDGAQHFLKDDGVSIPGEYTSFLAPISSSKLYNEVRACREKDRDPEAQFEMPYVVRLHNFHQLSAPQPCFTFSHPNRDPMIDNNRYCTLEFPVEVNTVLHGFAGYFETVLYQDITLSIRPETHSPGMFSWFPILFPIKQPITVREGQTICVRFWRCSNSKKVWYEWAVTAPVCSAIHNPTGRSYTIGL

For the compound `O=C(NC[C@H](O)CN1CCc2ccccc2C1)c1cc(NC2COC2)ncn1`, the Activity entry is “Non-Toxic” in series [1], 38.5% in the series with Rattus norvegicus and “Non-Toxic” in series [7]. The inhibition result in series [2], in series [3], in series [6], in series [8], in series [9] and in series [10] was “Active” in each case. For the same compound, the outcome in the series with HSC-6 [4] and with HSC-6 [5] was Active.

The values above are taken from ChEMBL document CHEMBL5712918, “Targeting methyltransferase PRMT5 retards the carcinogenesis and metastasis of HNSCC via epigenetically inhibiting Twist1 transcription” (Neoplasia, 2020).
